# High-throughput results deposited in PubChem by The Scripps Research Institute Molecular Screening Center.
# Rows were chosen to be rich in hits. Some 2% of all compounds tested hit in one or more screens of this group.
# ZTA counter: blocks Epstein-Barr virus ZTA, an EBNA-1 counter-screen; inhibition, % at 11 µM; P03206; ZTA-DNA binding, fluorescence polarization; actives 0.15% (n = 320,000); in the data active means inhibition above about 33%
# Target sequence (P03206 whole entry, looked up): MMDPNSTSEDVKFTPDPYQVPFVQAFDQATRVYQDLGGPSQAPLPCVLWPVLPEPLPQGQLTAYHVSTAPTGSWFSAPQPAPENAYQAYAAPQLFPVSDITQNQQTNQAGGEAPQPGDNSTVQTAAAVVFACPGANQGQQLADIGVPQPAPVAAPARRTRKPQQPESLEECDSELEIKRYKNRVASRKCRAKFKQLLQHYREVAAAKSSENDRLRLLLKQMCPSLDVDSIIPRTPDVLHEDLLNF
# DNA FID counter: compounds displacing fluorescent DNA intercalator, primary screen, artefact control for HCV NS3 helicase inhibitor project, biochemical, FID fluorescence | DNA fluorescent intercalator displacement | inhibition, % at 7.9 µM | actives 0.17% (n = 290,000) | AID 1845, 2009; in the data active means inhibition above about 37%;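 further: 0% = vehicle and 100% = reference compound; higher means more ethidium bromide displaced from hairpin DNA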
# NS3 helicase inh: inhibitors of HCV NS3 helicase, primary screen, biochemical, Cy5 molecular beacon fluorescence; Hepatitis C virus NS3 helicase; NS3 helicase DNA unwinding; actives 0.56% (n = 290,000); inhibition, % at 10.9 µM;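 active means inhibition above the mean of all tested compounds plus 3 SD, set per campaign, cut at about 35% in these data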;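 further: 0% = DMSO wells and 100% = thioflavine S control wells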
#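 Assay system – hepatitis C virus NS3 helicase domain fragment enzyme · Buffer or medium – MOPS pH 6.5, MgCl2, DTT, Tween20, BSA · Reagent – Cy5/quencher beacon DNA duplex and ATP to start · Compound – single 10.9 µM dose · Timing – 1 h at 25 °C · Technique – Cy5 beacon fluorescence read at start and 1 h · Measure – % inhibition of unwinding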
# GPR7 antag: GPR7 receptor antagonists, primary screen, cell-based, fluorescence, single concentration | GPR7-expressing cells, fluorescence antagonist assay | actives 1.1% (n = 290,000) | inhibition, % at 4.4 µM | Neuropeptides B/W receptor type 1 (Homo sapiens), P48145; in the data active means inhibition above about 16%, passing the limit was not always enough;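 further: cells stimulated with the agonist NPW; 0% = agonist with vehicle and 100% = vehicle without agonist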
# EBNA-1 inhibitor: EBNA-1 DNA-binding inhibitors, primary screen, biochemical, fluorescence polarization. inhibition, % at 14.8 µM. actives 0.34% (n = 300,000); in the data active means inhibition above about 28%
# GPR7 antag cf: GPR7 receptor antagonists, confirmation, cell-based, fluorescence, single concentration; AID 1952, 2009; shares compounds with GPR7 antag; actives 52% (n = 2,400); inhibition, % at 4.4 µM; GPR7-expressing cells, calcium fluorescence antagonist mode; in the data active means inhibition above about 24%;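 further: stimulated with the GPR7 agonist NPW; 0% = agonist plus vehicle and 100% = vehicle alone without agonist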
# MCHR1 antagonist: MCHR1 antagonists in cells, counter-screen for GPR7 antagonist project, cell-based, fluorescence, human | inhibition, % at 4.4 µM | MCHR1-expressing cells, fluorescence antagonist assay | shares compounds with GPR7 antag | actives 62% (n = 2,400); in the data active means inhibition above about 22%;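 further: 0% = vehicle with agonist and 100% = vehicle without agonist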
# An asterisk follows results filed as active; / = no result given.
SMILES,ZTA counter,DNA FID counter,NS3 helicase inh,GPR7 antag,EBNA-1 inhibitor,GPR7 antag cf,MCHR1 antagonist
C/C(CCC12CC3CC(CC(C3)C1)C2)=N\NC(N)=S,0,0,5,-2,7,/,/
NS(=O)(=O)c1ccc(NC(=O)Cc2cccs2)cc1,/,-1,2,-7,/,/,/
O=C(Nc1cccc(Cl)c1)c1cc(S(=O)(=O)NCCc2ccc(Cl)cc2)ccc1F,11,1,-15,21*,-12,-8,43*
CCN1CCc2c(OCc3ccc(C(=O)OC)o3)cccc2C1=O,-1,-16,0,-14,-7,/,/
O=[N+]([O-])c1ccc(NC(=S)NCCc2ccc(Cl)cc2)cc1,-2,17,-9,49*,1,65*,70*
O=C1Nc2cc(C(=O)NCCCN3CCOCC3)ccc2S/C1=C/c1ccccc1F,5,24,-84,40*,-2,33*,28*
C/C(=N\NC(=O)c1ccccc1O)C1CC1,9,-8,3,-3,0,/,/
COC(=O)C1=C(C)NC(C)=C(C(=O)OC)C1c1ccc(-c2cc(Cl)ccc2Cl)o1,11,-2,15,-12,-7,/,/
CCN1CCN(c2c(Cl)cccc2NC(=O)c2ccc([N+](=O)[O-])o2)CC1,10,15,-5,28*,-3,34*,34*
CC(C)(C)N(NC(=O)c1ccccc1)C(=O)c1cccc(C(=O)N(NC(=O)c2ccccc2)C(C)(C)C)c1,15,-29,7,42*,5,31*,23*
NC(=O)C1CCN(CC(=O)Nc2ccc(S(=O)(=O)N3CCOCC3)cc2)CC1,1,0,-9,-18,-14,/,/
Cc1ccc2c(c1)c1c(n2CC(O)CNC2CCCC2)CCCC1 (stereo unspecified),-13,17,-28,23*,-4,53*,41*
CCC(=O)Nc1cccc(NC(=O)CSc2nnnn2Cc2ccccc2)c1,6,-11,-9,23*,11,12,14
O=C(COc1ccc([N+](=O)[O-])cc1)NCCC1=CCCCC1,7,-7,12,29*,6,31*,16
O=C(COc1ccc(S(=O)(=O)NCc2ccccc2)cc1)NCc1cccnc1,/,-17,-9,-6,/,/,/
O=Cc1ccccc1OCCOc1ccccc1C=O,6,5,9,24*,1,12,25*
Cc1sc(NC(=O)C2CCCCC2C(=O)O)c(C(N)=O)c1C (stereo unspecified),0,-7,6,22*,5,-18,3
Nc1n[nH]c(N)c1N=Nc1cccc(C(F)(F)F)c1,2,-1,-1,41*,4,38*,36*
Cc1cc(-c2ccc(C)c(S(=O)(=O)N3CCN(c4ccc([N+](=O)[O-])cc4)CC3)c2)on1,-7,0,14,10,14,/,/
Cn1c(=O)c(NCCO)c2c3c(cccc31)C(=O)c1ccccc1-2,9,-71,1,61*,-8,60*,82*
CCN(CC(=O)NCc1cccs1)C(=O)COc1ccc(C(C)=O)cc1,-23,/,/,/,/,/,/
CCOC(=O)C(C(=O)Nc1ccccn1)C1CCCCC1 (stereo unspecified),-24,-5,-3,-3,3,/,/
O=C(NCCCN1CCOCC1)c1ccc2c(c1)N(Cc1c(F)cccc1Cl)C(=O)c1ccccc1S2,1,21,-20,25*,1,37*,12
COc1ccccc1OCCSc1nc2ccccc2n1CC(N)=O,6,-9,6,-7,4,/,/
O=C(c1sc2cccc(Cl)c2c1Cl)N1CCN(CCc2ccccn2)CC1,-12,-40,-9,3,0,/,/
